From publication PMC4716659 (European journal of medicinal chemistry, 2015)
≈ marks a conversion by molar mass, not a printed value. Entries after “also recorded” stand apart in the source; their conditions may differ.

Tests used:
S. aureus VRS4 (VRSA) [1] = assay: MIC, broth microdilution; assay type: cell-based, Staphylococcus aureus; conditions: Staphylococcus aureus, VRSA
S. aureus USA500 (MRSA) [2] = assay: MIC, broth microdilution; assay type: cell-based, Staphylococcus aureus; conditions: Staphylococcus aureus, MRSA|USA500
S. aureus NRS119 (MRSA) [3] = assay: MIC, broth microdilution; assay type: cell-based, Staphylococcus aureus; conditions: Staphylococcus aureus, MRSA|NRS119
S. aureus USA300 (MRSA) [4] = assay: MIC, broth microdilution; assay type: cell-based, Staphylococcus aureus; conditions: Staphylococcus aureus, MRSA|USA300
S. aureus VRS1 (VRSA) [5] = assay: MBC, plating onto TSA; assay type: cell-based, Staphylococcus aureus; conditions: Staphylococcus aureus, VRSA
S. aureus USA 400 (MRSA) [6] = assay: MIC, broth microdilution; assay type: cell-based, Staphylococcus aureus; conditions: Staphylococcus aureus, MRSA|USA400
S. aureus NRS37 (VISA) [7] = assay: MIC, broth microdilution; assay type: cell-based, Staphylococcus aureus; conditions: Staphylococcus aureus, NRS37|VISA
[8] = test system: methicillin-resistant Staphylococcus aureus (MRSA) ATCC 43300; assay: MIC, broth microdilution; assay type: cell-based; conditions: Staphylococcus aureus, ATCC43300|MRSA
S. aureus NRS194 (MRSA) [9] = assay: MIC, broth microdilution; assay type: cell-based, Staphylococcus aureus; conditions: Staphylococcus aureus, MRSA|NRS194
S. aureus NRS119 (MRSA) [10] = assay: MBC, plating onto TSA; assay type: cell-based, Staphylococcus aureus; conditions: Staphylococcus aureus, MRSA|NRS119
S. aureus NRS194 (MRSA) [11] = assay: MBC, plating onto TSA; assay type: cell-based, Staphylococcus aureus; conditions: Staphylococcus aureus, MRSA|NRS194
S. aureus NRS107 (MRSA) [12] = assay: MIC, broth microdilution; assay type: cell-based, Staphylococcus aureus; conditions: Staphylococcus aureus, MRSA|NRS107
[13] = test system: S. aureus ATCC 43300 (MRSA); assay: MBC, plating onto TSA; assay type: cell-based, Staphylococcus aureus; conditions: Staphylococcus aureus, ATCC43300|MRSA
[14] = test system: human embryonic kidney (HEK293) cell line; assay: In vitro cytotoxicity, MTS assay; conditions: 40 μg/mL
S. aureus NRS19 (VISA) [15] = assay: MIC, broth microdilution; assay type: cell-based, Staphylococcus aureus; conditions: Staphylococcus aureus, NRS19|VISA
S. aureus NRS1 (VISA) [16] = assay: MIC, broth microdilution; assay type: cell-based, Staphylococcus aureus; conditions: Staphylococcus aureus, NRS1|VISA
S. aureus NRS107 (MRSA) [17] = assay: MBC, plating onto TSA; assay type: cell-based, Staphylococcus aureus; conditions: Staphylococcus aureus, MRSA|NRS107
S. aureus NRS37 (VISA) [18] = assay: MBC, plating onto TSA; assay type: cell-based, Staphylococcus aureus; conditions: Staphylococcus aureus, NRS37|VISA
S. aureus VRS4 (VRSA) [19] = assay: MBC, plating onto TSA; assay type: cell-based, Staphylococcus aureus; conditions: Staphylococcus aureus, VRSA
S. aureus VRS5 (VRSA) [20] = assay: MIC, broth microdilution; assay type: cell-based, Staphylococcus aureus; conditions: Staphylococcus aureus, VRSA
S. aureus USA300 (MRSA) [21] = assay: MBC, plating onto TSA; assay type: cell-based, Staphylococcus aureus; conditions: Staphylococcus aureus, MRSA|USA300
S. aureus NRS19 (VISA) [22] = assay: MBC, plating onto TSA; assay type: cell-based, Staphylococcus aureus; conditions: Staphylococcus aureus, NRS19|VISA
S. aureus VRS5 (VRSA) [23] = assay: MBC, plating onto TSA; assay type: cell-based, Staphylococcus aureus; conditions: Staphylococcus aureus, VRSA
S. aureus NRS1 (VISA) [24] = assay: MBC, plating onto TSA; assay type: cell-based, Staphylococcus aureus; conditions: Staphylococcus aureus, NRS1|VISA
S. aureus VRS1 (VRSA) [25] = assay: MIC, broth microdilution; assay type: cell-based, Staphylococcus aureus; conditions: Staphylococcus aureus, VRSA
S. aureus USA500 (MRSA) [26] = assay: MBC, plating onto TSA; assay type: cell-based, Staphylococcus aureus; conditions: Staphylococcus aureus, MRSA|USA500
S. aureus USA 400 (MRSA) [27] = assay: MBC, plating onto TSA; assay type: cell-based, Staphylococcus aureus; conditions: Staphylococcus aureus, MRSA|USA400
three VRSA strains = assay: MIC against VRSA strains; assay type: cell-based; conditions: Staphylococcus aureus
two VISA isolates = assay: MIC against VISA isolates; assay type: cell-based; conditions: Staphylococcus aureus
MRSA USA300 = assay: Time-kill analysis; assay type: cell-based, Staphylococcus aureus; conditions: MRSA USA300, 3 × MIC, 37 °C
Method in brief: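 Late-log-phase cells diluted to ~1 × 10^8 CFU/mL in MHB and exposed to test compound or vancomycin in triplicate at 37 °C. 20 μL samples taken at 0, 2, 4, 6, 8, 10, 12 and 24 h, serially diluted in PBS, and plated on TSA. Plates incubated 18–20 h at 37 °C, then viable CFU/mL counted. Data given as mean ± standard deviation.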

[28] = human, microsomes, pH 7.4

MIC (S. aureus VRS4 (VRSA) [1]) [µg/mL]	MIC (S. aureus USA500 (MRSA) [2]) [µg/mL]	MIC (S. aureus NRS119 (MRSA) [3]) [µg/mL]	MIC (S. aureus USA300 (MRSA) [4]) [µg/mL]	MIC (S. aureus USA 400 (MRSA) [6]) [µg/mL]	MIC (S. aureus NRS37 (VISA) [7]) [µg/mL]	MIC (S. aureus NRS194 (MRSA) [9]) [µg/mL]	MIC (S. aureus NRS107 (MRSA) [12]) [µg/mL]	MIC (S. aureus NRS19 (VISA) [15]) [µg/mL]	MIC (S. aureus NRS1 (VISA) [16]) [µg/mL]	MIC (S. aureus VRS5 (VRSA) [20]) [µg/mL]	SMILES	MBC (S. aureus VRS1 (VRSA) [5]) [µg/mL]	MBC (S. aureus NRS119 (MRSA) [10]) [µg/mL]	MBC (S. aureus NRS194 (MRSA) [11]) [µg/mL]	MBC [13] [µg/mL]	MBC (S. aureus NRS107 (MRSA) [17]) [µg/mL]	MBC (S. aureus NRS37 (VISA) [18]) [µg/mL]	MBC (S. aureus VRS4 (VRSA) [19]) [µg/mL]	MBC (S. aureus USA300 (MRSA) [21]) [µg/mL]	MBC (S. aureus NRS19 (VISA) [22]) [µg/mL]	also measured
6.7 (≈ 16 µM)	3.3 (≈ 7.9 µM)	6.7 (≈ 16 µM)	6.7 (≈ 16 µM)	6.7 (≈ 16 µM)	3.3 (≈ 7.9 µM)	6.7 (≈ 16 µM)	3.3 (≈ 7.9 µM)	3.3 (≈ 7.9 µM)	3.3 (≈ 7.9 µM)	6.7 (≈ 16 µM)	[H]/N=C(\N)NN=C(C)c1sc(-c2ccc(-c3ccc(C(F)(F)F)cc3)cc2)nc1C [22c, (E)-2-(1-(4-Methyl-2-(4′-(trifluoromethyl)-[1,1′-biphenyl]-4-yl)thiazol-5-yl)ethylidene)hydrazinecarboximidamide]	6.7 (≈ 16 µM)	6.7 (≈ 16 µM)	13.3 (≈ 31.9 µM)	3.3 (≈ 7.9 µM)	6.7 (≈ 16 µM)	3.3 (≈ 7.9 µM)	6.7 (≈ 16 µM)	6.7 (≈ 16 µM)	3.3 (≈ 7.9 µM)	MIC ([8]; MRSA ATCC 43300): 3.3 µg/mL (≈ 7.9 µM); toxicity to mammalian cells (MTS assay) [14]: toxic; MBC (S. aureus VRS5 (VRSA) [23]): 6.7 µg/mL (≈ 16 µM); MBC (S. aureus NRS1 (VISA) [24]): 3.3 µg/mL (≈ 7.9 µM); MIC (S. aureus VRS1 (VRSA) [25]): 6.7 µg/mL (≈ 16 µM); MBC (S. aureus USA500 (MRSA) [26]): 3.3 µg/mL (≈ 7.9 µM); MBC (S. aureus USA 400 (MRSA) [27]): 13.3 µg/mL (≈ 31.9 µM); MIC (three VRSA strains): 6.7 µg/mL (≈ 16 µM)
–	–	–	–	–	–	–	–	–	–	–	CC(=O)CC(c1ccccc1)c1c(O)c2ccccc2oc1=O (stereo not shown) [Warfarin]	–	–	–	–	–	–	–	–	–	NADPH-dependent CLint [28]: 0.0 µL/min/mg; NADPH-free CLint [28]: 0.0 µL/min/mg
3.2 (≈ 8.01 µM)	1.6 (≈ 4 µM)	1.6 (≈ 4 µM)	1.6 (≈ 4 µM)	1.6 (≈ 4 µM)	1.6 (≈ 4 µM)	1.6 (≈ 4 µM)	1.6 (≈ 4 µM)	1.6 (≈ 4 µM)	1.6 (≈ 4 µM)	3.2 (≈ 8.01 µM)	[H]/N=C(\N)NN=C(C)c1sc(-c2ccc(-c3cccc4ccccc34)cc2)nc1C [compound 25, (E)-2-(1-(4-Methyl-2-(4-(naphthalen-1-yl)phenyl)thiazol-5-yl)ethylidene)hydrazinecarboximidamide]	3.2 (≈ 8.01 µM)	1.6 (≈ 4 µM)	1.6 (≈ 4 µM)	1.6 (≈ 4 µM)	1.6 (≈ 4 µM)	1.6 (≈ 4 µM)	3.2 (≈ 8.01 µM)	1.6 (≈ 4 µM)	1.6 (≈ 4 µM)	MIC ([8]; MRSA ATCC 43300): 1.6 µg/mL (≈ 4 µM); toxicity to mammalian cells (MTS assay) [14]: not toxic; also recorded: improved toxicity profile; MIC (two VISA isolates): 1.6 µg/mL (≈ 4 µM); time to completely eradicate MRSA growth (MRSA USA300): 10 h; MBC (S. aureus VRS5 (VRSA) [23]): 3.2 µg/mL (≈ 8.01 µM); MBC (S. aureus NRS1 (VISA) [24]): 1.6 µg/mL (≈ 4 µM); MIC (S. aureus VRS1 (VRSA) [25]): 3.2 µg/mL (≈ 8.01 µM); MBC (S. aureus USA500 (MRSA) [26]): 3.2 µg/mL (≈ 8.01 µM); MBC (S. aureus USA 400 (MRSA) [27]): 1.6 µg/mL (≈ 4 µM)

SMILES	MIC (S. aureus VRS4 (VRSA) [1]) [µg/mL]	MIC (S. aureus USA500 (MRSA) [2]) [µg/mL]	MIC (S. aureus NRS119 (MRSA) [3]) [µg/mL]	MIC (S. aureus USA300 (MRSA) [4]) [µg/mL]	MIC (S. aureus USA 400 (MRSA) [6]) [µg/mL]	MIC (S. aureus NRS37 (VISA) [7]) [µg/mL]	MIC (S. aureus NRS194 (MRSA) [9]) [µg/mL]	MIC (S. aureus NRS107 (MRSA) [12]) [µg/mL]	MIC (S. aureus NRS19 (VISA) [15]) [µg/mL]	MIC (S. aureus NRS1 (VISA) [16]) [µg/mL]	MIC (S. aureus VRS5 (VRSA) [20]) [µg/mL]	MBC (S. aureus VRS1 (VRSA) [5]) [µg/mL]	MBC (S. aureus NRS119 (MRSA) [10]) [µg/mL]	MBC (S. aureus NRS194 (MRSA) [11]) [µg/mL]	MBC [13] [µg/mL]	MBC (S. aureus NRS107 (MRSA) [17]) [µg/mL]	MBC (S. aureus NRS37 (VISA) [18]) [µg/mL]	MBC (S. aureus VRS4 (VRSA) [19]) [µg/mL]	MBC (S. aureus USA300 (MRSA) [21]) [µg/mL]	MBC (S. aureus NRS19 (VISA) [22]) [µg/mL]	also measured
CN[C@H](CC(C)C)C(=O)N[C@H]1C(=O)N[C@@H](CC(N)=O)C(=O)N[C@H]2C(=O)N[C@H]3C(=O)N[C@H](C(=O)N[C@H](C(=O)O)c4cc(O)cc(O)c4-c4cc3ccc4O)[C@H](O)c3ccc(c(Cl)c3)Oc3cc2cc(c3O[C@@H]2O[C@H](CO)[C@@H](O)[C@H](O)[C@H]2O[C@H]2C[C@](C)(N)[C@H](O)[C@H](C)O2)Oc2ccc(cc2Cl)[C@H]1O [Vancomycin, reference compound]	> 190	0.7 (≈ 0.483 µM)	< 1.5	0.7 (≈ 0.483 µM)	0.7 (≈ 0.483 µM)	3 (≈ 2.07 µM)	0.7 (≈ 0.483 µM)	< 1.5	< 1.5	3 (≈ 2.07 µM)	> 190	> 190	< 1.5	0.7 (≈ 0.483 µM)	0.7 (≈ 0.483 µM)	< 1.5	3 (≈ 2.07 µM)	> 190	0.7 (≈ 0.483 µM)	< 1.5	MIC [8]: 0.7 µg/mL (≈ 0.483 µM); MIC (two VISA isolates): 3 µg/mL (≈ 2.07 µM); time to completely eradicate MRSA growth (MRSA USA300): 24 h; MBC (S. aureus VRS5 (VRSA) [23]): > 190 µg/mL; MBC (S. aureus NRS1 (VISA) [24]): 3 µg/mL (≈ 2.07 µM); MIC (S. aureus VRS1 (VRSA) [25]): > 190 µg/mL; MBC (S. aureus USA500 (MRSA) [26]): 0.7 µg/mL (≈ 0.483 µM); MBC (S. aureus USA 400 (MRSA) [27]): 0.7 µg/mL (≈ 0.483 µM); MIC (three VRSA strains): > 190 µg/mL
